# Measurements as given in ChEMBL document CHEMBL4513216, “Probing the Open Global Health Chemical Diversity Library for Multistage-Active Starting Points for Next-Generation Antimalarials” (ACS Infect Dis, 2020).
# Test: Toxicity liver stage against HepG2, at 10uM
# Type: cell-based
# Set-up: test concentration 10 uM, cell line HepG2-A16-CD81EGFP
# Details: human, HepG2-A16-CD81EGFP cells; read-out: INHIBITION
# Outline: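 Uninfected HepG2-A16-CD81EGFP cells, 3 × 10^3 per well, 1536-well, plated on prespotted compound at 10 μM final, parasite-free screening media added to match infected plates; puromycin 10 μM positive, DMSO 0.5% negative; run in parallel with 48 h PbLuc assay at 37 °C, 5% CO2; viability by CellTiter-Glo luminescence, normalized to controls.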
row,Structure (SMILES),cytotoxicity at 10 µM [%]
1,CCN1CCN(C(C)CNC(=O)Nc2nnc(C)s2)CC1 (stereo not drawn),-12.2
2,CC(C)(C)c1coc([C@@H]2COCCN2Cc2cnc3ccccc3c2)n1,10.9
3,Cc1cc(C)n2c(CCCNS(=O)(=O)c3ccccc3)nnc2n1,1.18
4,COc1ccc2cnn(CC(=O)NCC3CCCO3)c(=O)c2c1OC (stereo not drawn),4.81
5,COCCN1C[C@H]2CCN(C(=O)Nc3ccccc3C)CC[C@H]2S1(=O)=O,0.64
6,COc1cccc(N2CC3(CCN(c4cc(OC)ncn4)C3)CC2=O)c1 (stereo not drawn),21.7
7,CN(C)C(=O)CNC(=O)c1nc2c(s1)CCCN2Cc1ccccc1,8.13
8,CC(=O)N1CCCc2sc(C(=O)Nc3ccc(C)nc3)nc21,7.46
9,O=C(NC1CCCC1)c1nc2c(o1)CN(C(=O)CO)C2,10
10,CS(=O)(=O)N1CCC2(CC1)CC(OCC1CCOCC1)CO2 (stereo not drawn),8.16
11,CCS(=O)(=O)N1CC[C@H]2OCC[C@@]2(c2nnc(C)o2)C1,7.95
12,Cc1noc(C2CN(S(=O)(=O)C3CC3)Cc3ccnn3C2)n1 (stereo not drawn),7.19
13,CC1=N[C@@]2(CC[C@@H]3CN(C(=O)NC(C)C)C[C@@H]32)C(=O)N1CC(C)C,7.74
14,O=C1CCCN1CC1CN(C(=O)N2CCOCC2)Cc2nccn2C1 (stereo not drawn),-1.05
15,CCc1nc(C#N)c(N2CCC(c3nc(-c4ccccc4)no3)CC2)o1,0.689
16,Cc1oc(-c2nc(C#N)c(NC(C)C)o2)cc1S(=O)(=O)N1CCCC1,5.61
17,CC(C)n1cc(N2CC(C(=O)N3CCN(C)CC3)CC2=O)cn1 (stereo not drawn),1.44
18,CCC(=O)N1CCCCC1c1nc(O)c2c(n1)CN(C(=O)C1CC1)CC2 (stereo not drawn),1.23
19,NC(=O)Nc1cccc(F)c1C(=O)NC1CCCC1,-8.64
20,Cc1nnc(CN(C)CCc2nc(-c3cccc(Cl)c3)no2)n1C,2.53
21,Cc1cc(NC(=O)NC(C)CN2CCN(c3ccccc3)CC2)on1 (stereo not drawn),11.5
22,FCCOc1cccc(NCc2c[nH]nc2-c2cccnc2)c1,1.14

row,Structure (SMILES),cytotoxicity at 10 µM [%]
1,COC(=O)c1sc2cccc(F)c2c1CNC(=O)C1CC1,-11.4
2,CCc1nc2n(n1)CCCC2Nc1nc(C(C)C)ns1 (stereo not drawn),3.88
3,OCC1CCN(Cc2cc3c(cc2Br)OCCO3)CC1,6.84
4,Cc1cccc(C)c1NC(=O)CN(C)C(C)c1nc(C(C)(C)C)no1 (stereo not drawn),-6.85
5,CCCn1nc2c(cc1=O)CN(Cc1nc(C)c3ccccc3n1)CC2,-2.45
6,CNC(=O)c1ccc(CNCc2ccc(SC)c(OC)c2)cc1,0.838
7,Cn1nc2c(cc1=O)CN(c1ncnc3ccsc13)CC2,9.3
8,O=C(CN1CCOc2ccc(Cl)cc21)NCCCn1ccnc1,-7.49
9,CC(C)Cc1nc(CN(C)CCOc2ccccc2F)no1,-0.731
10,CC(C)c1nn(C)c(N(C)C)c1CNC1CCN(CC2CC2)CC1,8.96
11,CSCC(C)CNC(=O)N1CCSC(C)(C)C1 (stereo not drawn),0.873
12,Cc1ccc2c(c1)OCCCC2NC1CCN(C)CC1 (stereo not drawn),10.4
13,NC(=O)C(NC(=O)c1cc(Br)c[nH]1)c1ccccc1 (stereo not drawn),0.172
14,CC(C)(C)C(C#N)NC(=O)c1ccc(Oc2cccnc2)cc1 (stereo not drawn),5.21
15,COc1cccc(CN(C)S(=O)(=O)N2CCOCC2)c1,-8.62
16,CS(=O)(=O)NCC1CCCCN1C(=O)Nc1cccnc1N1CCCC1 (stereo not drawn),-3.45
17,Cc1ccc(S(=O)(=O)NC(=O)c2c(C)noc2C(C)C)cc1C,-9.11
18,CN1Cc2ccccc2CC2(CCN(Cc3nccn3C)CC2)C1=O,7.81
19,CCN(C(=O)c1nc2c(s1)CCCN2c1ccc(C)nn1)C(C)C,3.86
20,Cn1cc(CN2Cc3cn(C)nc3C(COCC3CC3)C2)cn1 (stereo not drawn),-69.8
21,Cc1nc(CN2C(=O)CC[C@@H]3[C@H]2CCN3C(=O)c2ccno2)cs1,-82.7
22,Cn1cccc1C(=O)N1CCc2ncnc(N3CCOCC3)c2CC1,-74.3

row,Structure (SMILES),cytotoxicity at 10 µM [%]
1,O=C(c1cccs1)N1CC[C@H]2[C@@H]1CCC(=O)N2c1cccnc1,-74.3
2,O=C(c1cscn1)N1CCC2(CC1)CN(c1ccccn1)CCO2,-71
3,Cc1ccc(CN2CCCC23CCN(S(=O)(=O)c2ccccc2)C3)o1 (stereo not drawn),0.642
4,CN1C(=O)C2(CCN(CCO)C2)c2ccccc21 (stereo not drawn),5.84
5,O=C(Cc1ccsc1)N1CCCC(CNS(=O)(=O)Cc2ccccc2)C1 (stereo not drawn),4.24
6,CSCCCN1C(=O)CC[C@H]2CN(Cc3ncc[nH]3)CC[C@H]21,7.4
7,CN(Cc1ccc(CCC(C)(C)O)cc1)CC1(CO)CC1,-4.32
8,O=C(CC1C=CCC1)N1CCc2ncnc(NCc3ccon3)c2CC1 (stereo not drawn),22.8
9,Cc1cc(C)c(C(=O)N2CCCC(C(=O)CCc3ccccc3)C2)cn1 (stereo not drawn),-7.12
10,Cc1ccsc1CN(CCCC(F)(F)F)Cc1ccccn1,0.107
11,COc1ccc(Cn2cc(C(=O)N(C)Cc3ccn[nH]3)nn2)cc1,8.95
12,Fc1ccccc1-c1noc2c1CN(CCN1CCOCC1)CC2,0.0119
13,O=C(NCCn1cccc1)C1CCCN(C2CCCC2)C1 (stereo not drawn),0.301
14,O=C1CCC2(CCCN(Cc3nnc(C4CC4)o3)C2)CN1CCO (stereo not drawn),5.14
15,CCn1c(CN(C)C)nnc1C1CCN(c2nccc(NC)n2)CC1,7.36
16,O=C(NCc1csc(Cc2ccccc2)n1)C1NCCc2[nH]cnc21 (stereo not drawn),-4.32
17,CCCN1CCC(Cc2noc(-c3cccnc3OC)n2)CC1,-11.1
18,Cc1ccc(OC2(C(=O)O)CCN(C(=O)CCc3ccco3)CC2)cn1,1.33
19,CC(C)(C)c1ccn(C2(C(=O)O)CCN(c3ccnc(N)n3)CC2)n1,3.63
20,COc1ccc(N2CCN(C(=O)CCn3nccc3C)C(C)C2)cc1 (stereo not drawn),14.3
21,CC(C)CN1CCN(C)C(CCO)C1 (stereo not drawn),1.84
22,COCCN(CC(N)=O)CC1CCCN(C2Cc3ccccc3C2)C1 (stereo not drawn),-3.01

row,Structure (SMILES),cytotoxicity at 10 µM [%]
1,CN1CCC(Cc2noc(-c3cccc4c3OCC4)n2)CC1,-4.71
2,O=C1N(Cc2ccc(F)c(F)c2)CCCC1(O)CNCc1ncc[nH]1 (stereo not drawn),-4.27
3,Cc1noc(C(C)C)c1C(=O)NCc1cccnc1,3.93
4,Cc1oc(C(=O)O)cc1S(=O)(=O)Nc1ccccc1F,-2.8
5,CC(C(=O)NCCN1CCN(C)CC1)n1cncn1 (stereo not drawn),0.449
6,CC(NC(=O)CSCC#N)c1ccc(Cl)cc1 (stereo not drawn),-2.13
7,Cc1cc(C)n(C2CCCN(C(=O)c3csc(C4CC4)n3)C2)n1 (stereo not drawn),-2.51
8,Cc1ncc2c(n1)CN(CC(=O)Nc1nnc(C)s1)CC2,0.153
9,O=C(CCS(=O)(=O)c1ccccc1)N1CCCC(n2cccn2)C1 (stereo not drawn),-14.7
10,COc1cc(C(=O)NCc2ccc3c(c2)CCCN3C)cc(OC)c1Br,-6.69
11,Cc1sc(-c2ccco2)nc1C(=O)N1CCCC1Cn1cccn1 (stereo not drawn),-11.2
12,CC(C)(C)c1nc(CN(Cc2cccs2)C2CCS(=O)(=O)C2)no1 (stereo not drawn),-3.63
13,COc1ccc(C2=CCN(C(=O)C3CCN(C)C(=O)C3)CC2)cc1 (stereo not drawn),-9.09
14,Cc1nc(CN(Cc2ccccc2)C2CCS(=O)(=O)C2)oc1C (stereo not drawn),-8.13
15,N#Cc1ccc(F)c(CN2CCCC2Cn2cnc3ccccc32)c1 (stereo not drawn),0.224
16,Cc1noc(CN(Cc2ccc3c(c2)OCO3)Cc2ccc(C)o2)n1,-0.194
17,Cc1nnc(C(C)N2CCN(Cc3ccc4c(c3)OCO4)CC2)o1 (stereo not drawn),-11.6
18,Cc1nc(N2CCN(C(=O)c3ccsc3)CC2)c2cnn(C)c2n1,-10.6
19,Cc1cc(C)cc(N(C)S(=O)(=O)c2cc(C(=O)O)cs2)c1,-10.4
20,Cc1nccn1C1CCCN(C(=O)c2ccc3c(c2)NC(=O)CO3)C1 (stereo not drawn),-11.5
21,CC(=O)N(Cc1noc(C)n1)C1CCN(Cc2ccncc2Cl)C1 (stereo not drawn),5.87
22,Cc1cc(S(=O)(=O)NCc2cccc(C(=O)N3CCCC3)c2)c(C)s1,3.13

row,Structure (SMILES),cytotoxicity at 10 µM [%]
1,Cc1nc(CN2CCN(C(=O)c3sccc3C3CC3)CC2)cs1,3.61
2,Cc1noc(C)c1C(=O)N1C[C@H]2CCC[C@@]2(COc2ccccn2)C1,-5.53
3,CN(C)CCN1C(=O)CCCC12CCCN(C(=O)c1cc[nH]n1)C2 (stereo not drawn),-0.225
4,CN1CCOCC2(CCCN(C(=O)c3ccccc3F)C2)C1 (stereo not drawn),-91.4
5,O=C(N1CCOCC1)N1C[C@H]2CN(Cc3nccs3)C[C@H]2C1,-80.8
6,CCO[C@H]1CO[C@@]2(CCCN(S(=O)(=O)c3cccnc3)C2)C1,-86.2
7,CN(C)Cc1n[nH]c2c1CCN(Cc1cccs1)C2,1.63
8,CC(C)N1C[C@@H]2CN(C(=O)NCc3ccccc3)CCC[C@]2(C(=O)O)C1,9.37
9,Cc1cc(CN2CC[C@H]3C[C@H](C(=O)N4CCC(C)CC4)O[C@H]3C2)no1,1.34
10,Cc1nc(CN2CCCC3(CCN(c4cccnc4)C3=O)C2)cs1 (stereo not drawn),0.574
11,Cc1cnc(N2CCOCC3(CCN(c4ccccn4)C3)C2)nc1 (stereo not drawn),6.85
12,CCN(C)c1ncnc2c1CCN(C(=O)Cc1ccccn1)CC2,-3.26
13,c1cnc(N2CCN3C[C@H](Oc4cncnc4)C[C@H]3C2)nc1,7.97
14,CN1CCN(C(=O)[C@@H]2CC[C@@H]3[C@@H](CCN3c3ncccn3)O2)CC1,7.13
15,Cc1ccc(CN2CC[C@@H]3OCCN(S(C)(=O)=O)[C@H]3CC2)s1,3.91
16,O=C(CC1CC2(CCN(CC3CC3)CC2)c2ccccc21)NC1CCC1 (stereo not drawn),-4.63
17,Cn1cc(CN2C[C@@H]3COC[C@]3(CNC(=O)c3ccsc3)C2)cn1,-0.0273
18,c1cnc(N2CCC3(CCN(CC4CCOC4)C3)CC2)nc1 (stereo not drawn),-0.877
19,COCCN1CCC2(CCN(c3ncccn3)CC2)C1=O,3.47
20,CCn1cc2[nH]c(OC)c(CNC(=O)CCC3CCCC3)cc-2c1=O,-3.28
